The source made the active and inactive calls. Unless noted, the rule behind the calls is not given here.
Legend:
[1] = target: T1, Lipoprotein lipase (Bos taurus) (UniProt P11151); experiment: Induction of bovine LPL stabilization using intralipid as substrate at 3.12 uM preincubated for 10 mins with human recombinant ANGPTL4 followed by substrate addition measured after 45 mins relative to control
T1 sequence (whole entry): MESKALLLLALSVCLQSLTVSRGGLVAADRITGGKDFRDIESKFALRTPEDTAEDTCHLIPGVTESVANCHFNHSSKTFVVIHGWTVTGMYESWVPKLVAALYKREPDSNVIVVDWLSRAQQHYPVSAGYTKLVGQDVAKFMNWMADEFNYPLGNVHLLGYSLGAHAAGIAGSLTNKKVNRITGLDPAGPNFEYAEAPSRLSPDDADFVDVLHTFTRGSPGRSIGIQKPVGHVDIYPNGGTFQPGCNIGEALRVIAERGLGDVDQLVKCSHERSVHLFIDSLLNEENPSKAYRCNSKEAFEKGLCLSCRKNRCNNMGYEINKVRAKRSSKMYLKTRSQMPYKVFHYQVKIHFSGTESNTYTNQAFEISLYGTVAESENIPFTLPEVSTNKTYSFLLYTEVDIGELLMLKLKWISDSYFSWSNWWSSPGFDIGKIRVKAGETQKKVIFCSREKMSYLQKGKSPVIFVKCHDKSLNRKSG
Outline: (§1)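 Compound in DMSO in buffer (50 mM potassium phosphate pH 7.4, 0.15 M NaCl, 0.01% Triton X-100), with human ANGPTL4 N-terminal fragment (aa 26-184, 75 nM final) and bovine LPL (15 nM final). Preincubated 10 min at 25 °C with shaking. Stopped after 45 min with 2.5% Triton X-100, and NEFA measured enzymatically. Activity normalised between DMSO+LPL+ANGPTL4 (0%) and DMSO+LPL (100%).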

[2] = target: T1, Lipoprotein lipase (Bos taurus); experiment: Induction of bovine LPL stabilization using intralipid as substrate at 25 uM preincubated for 10 mins with human recombinant ANGPTL4 followed by substrate addition measured after 45 mins relative to control; outline: as §1
[3] = target: T1, Lipoprotein lipase (Bos taurus); experiment: Induction of bovine LPL stabilization using intralipid as substrate at 12.5 uM preincubated for 10 mins with human recombinant ANGPTL4 followed by substrate addition measured after 45 mins relative to control; outline: as §1
[4] = target: T1, Lipoprotein lipase (Bos taurus); experiment: Induction of bovine LPL stabilization using intralipid as substrate at 6.25 uM preincubated for 10 mins with human recombinant ANGPTL4 followed by substrate addition measured after 45 mins relative to control; outline: as §1

Compound	Activity [1]	Activity [2]	Activity [3]	Activity [4]
COc1ccc(N2C(=O)c3ccc(C(=O)O)cc3C2=O)cc1C(=O)Nc1ccc(C)cc1	inactive	inactive	inactive	inactive
CCc1ccc(NC(=O)c2cc(N3C(=O)c4ccc(C(=O)O)cc4C3=O)ccc2N2CCCCC2)cc1	inactive	47%	36.5%	32.4%
Cc1ccc(NC(=O)c2cc(N3C(=O)c4ccc(N)cc4C3=O)ccc2N2CCCCC2)cc1	inactive	11.4%	inactive	inactive
O=C(O)c1ccc2c(c1)C(=O)N(c1ccc(N3CCCCC3)c(C(=O)NCc3ccccc3)c1)C2=O	inactive	inactive	inactive	inactive
Cc1ccc(NC(=O)c2cc(Nc3ccc(C)cc3)cc(N3C(=O)c4ccc(C(=O)O)cc4C3=O)c2)cc1	inactive	24.6%	7%	5%
Cc1ccc(NC(=O)c2cc(N3C(=O)c4ccccc4C3=O)ccc2N2CCCCC2)cc1	inactive	inactive	inactive	inactive
Cc1ccc(NC(=O)c2cc(-n3cc4ccccc4n3)ccc2N2CCCCC2)cc1	inactive	inactive	inactive	inactive
Cc1ccc(NC(=O)c2cc(N3CCCCC3)cc(N3C(=O)c4ccc(C(=O)O)cc4C3=O)c2)cc1	inactive	32.6%	inactive	inactive
COCCOCCOc1ccc(N2C(=O)c3ccc(C(=O)O)cc3C2=O)cc1C(=O)Nc1ccc(C)cc1	inactive	inactive	inactive	inactive
CCCNc1ccc(N2C(=O)c3ccc(C(=O)O)cc3C2=O)cc1C(=O)Nc1ccc(C)cc1	inactive	39.7%	6.2%	inactive
Cc1ccc(NC(=O)c2cc(N3C(=O)c4ccc(C(=O)O)cc4C3=O)ccc2N2CCOCC2)cc1	inactive	inactive	inactive	inactive
Cc1ccc(NC(=O)c2cc(N3C(=O)c4ccc(C(=O)O)cc4C3=O)ccc2Nc2ccccc2)cc1	inactive	94.4%	80.1%	57.2%
Cc1ccc(NC(=O)c2ccc(N3CCCCC3)c(N3C(=O)c4ccc(C(=O)O)cc4C3=O)c2)cc1	inactive	79%	81.3%	inactive
CC(C)c1ccc(NC(=O)c2cc(N3C(=O)c4ccc(C(=O)O)cc4C3=O)ccc2N2CCCCC2)cc1	inactive	53.1%	71%	55.6%
COCCNc1ccc(N2C(=O)c3ccc(C(=O)O)cc3C2=O)cc1C(=O)Nc1ccc(C)cc1	inactive	inactive	inactive	inactive
O=C(O)c1ccc2c(c1)C(=O)N(c1ccc(N3CCCCC3)c(C(=O)Nc3ccc(C(F)(F)F)cc3)c1)C2=O	inactive	81.6%	54.6%	inactive
CCCCCCNc1ccc(N2C(=O)c3ccc(C(=O)O)cc3C2=O)cc1C(=O)Nc1ccc(C)cc1	inactive	67.2%	47.1%	60.6%
O=C(O)c1ccc2c(c1)C(=O)N(c1ccc(N3CCCCC3)c(C(=O)Nc3ccccc3)c1)C2=O	inactive	57%	inactive	inactive
CCN(CC)c1ccc(N2C(=O)c3ccc(C(=O)O)cc3C2=O)cc1C(=O)Nc1ccc(C)cc1	inactive	49.5%	inactive	inactive
CC(C)c1ccc(NC(=O)c2cc(N3C(=O)c4ccc(C(=O)O)cc4C3=O)ccc2Nc2ccccc2)cc1	inactive	52.5%	59.1%	44.1%
Cc1ccc(NC(=O)c2ccc(N3C(=O)c4ccc(C(=O)O)cc4C3=O)cc2N2CCCCC2)cc1	inactive	14.1%	inactive	inactive

Compound	Activity [1]	Activity [2]	Activity [3]	Activity [4]
Cc1ccc(NC(=O)c2cc(N3CCCCC3)ccc2N2C(=O)c3ccc(C(=O)O)cc3C2=O)cc1	inactive	36.3%	55.1%	inactive
O=C1c2ccccc2C(=O)N1c1ccccc1	inactive	inactive	inactive	inactive
Cc1ccc(NC(=O)c2ccc(N3CCCCC3)cc2N2C(=O)c3ccc(C(=O)O)cc3C2=O)cc1	inactive	96.7%	inactive	inactive
COc1ccc(NC(=O)c2cc(N3C(=O)c4ccc(C(=O)O)cc4C3=O)ccc2N2CCCCC2)cc1	inactive	43.8%	inactive	inactive
CCc1cccc(NC(=O)c2cc(N3C(=O)c4ccc(C(=O)O)cc4C3=O)ccc2Nc2ccccc2)c1	inactive	52.2%	63.9%	44.3%
Cc1ccc(NC(=O)c2cc(N3C(=O)c4ccc(C(=O)O)cc4C3=O)ccc2N2CCCCC2)cc1C(F)(F)F	inactive	65.8%	42.2%	19.4%
Cc1ccc(NC(=O)c2cc(N3C(=O)c4ccc(C(N)=O)cc4C3=O)ccc2N2CCCCC2)cc1	inactive	3.5%	inactive	inactive
Cc1ccc(NC(=O)c2cc(N3C(=O)c4ccc(C(=O)O)cc4C3=O)ccc2N2CCCCC2)cc1F	inactive	72.1%	53.3%	inactive
Cc1ccc(NC(=O)c2cc(N3C(=O)c4ccc(C(=O)O)cc4C3=O)ccc2N2CCCCC2)cc1Cl	inactive	69.8%	73%	66.8%
Cc1ccc(NC(=O)c2cc(N3C(=O)c4ccc(C(=O)O)cc4C3=O)ccc2N2CCN(C)CC2)cc1	inactive	inactive	inactive	inactive
Cc1ccc(NC(=O)c2cc(Cl)cc(N3C(=O)c4ccc(C(=O)O)cc4C3=O)c2)cc1	inactive	inactive	inactive	inactive
CCCCCCCCCCNc1ccc(N2C(=O)c3ccc(C(=O)O)cc3C2=O)cc1C(=O)Nc1ccc(C)cc1	13.6%	19.2%	10%	5.9%
Cc1ccc(NC(=O)c2cc(N3C(=O)c4ccc(C(=O)O)cc4C3=O)ccc2Br)cc1	inactive	inactive	inactive	inactive
COC(=O)c1ccc2c(c1)C(=O)N(c1ccc(N3CCCCC3)c(C(=O)Nc3ccc(C)cc3)c1)C2=O	inactive	inactive	inactive	inactive
Cc1ccc(NC(=O)c2cc(N3C(=O)c4ccc(C(=O)O)cc4C3=O)ccc2Cl)cc1	inactive	inactive	inactive	inactive
O=C(O)c1ccc2c(c1)C(=O)N(c1ccccc1)C2=O	inactive	inactive	inactive	inactive
CCc1cccc(NC(=O)c2cc(N3C(=O)c4ccc(C(=O)O)cc4C3=O)ccc2N2CCCCC2)c1	inactive	71%	63.4%	9.2%
O=C(O)c1ccc2c(c1)C(=O)N(c1ccc(Nc3ccccc3)c(C(=O)Nc3ccccc3-c3ccccc3)c1)C2=O	inactive	73.8%	61.5%	45%
O=C(O)c1ccc2c(c1)C(=O)N(c1ccc(Cl)c(C(=O)NCc3cccnc3)c1)C2=O	inactive	inactive	inactive	inactive
Cc1ccc(NC(=O)c2cccc(N3C(=O)c4ccc(C(=O)O)cc4C3=O)c2N2CCCCC2)cc1	inactive	13.5%	inactive	inactive

Reference: ChEMBL document CHEMBL3745639, “Structure-activity relationships for lipoprotein lipase agonists that lower plasma triglycerides in vivo” (Eur J Med Chem, 2015)
